According to ChEMBL document CHEMBL1795297, “Design, synthesis and molecular docking studies of novel triazole as antifungal agent” (2011):
Converted amounts (≈) assume the structure as drawn.

How the values were obtained:
Format in all cases: functional
Candida albicans = experiment: Antifungal activity against Candida albicans ATCC Y0109 after 24 hrs by micro-broth dilution method; details: ATCC Y0109, 24 h
Summary of the method: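 ATCC quality-control strain, tested in every assay. NCCLS M27-A2 broth microdilution. Compounds were dissolved in DMSO, serially diluted in growth medium, inoculated and incubated at 35 °C, with growth read at 24 h. MIC80 is the first well with about 80% growth reduction relative to the drug-free control. Each test was run three times and the mean of replicates taken.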

Cryptococcus neoformans = experiment: Antifungal activity against Cryptococcus neoformans ATCC BLS108 after 72 hrs by micro-broth dilution method; details: ATCC BLS108, 72 h
Summary of the method: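 Quality-control ATCC strain included in each assay. Microbroth dilution per NCCLS M27-A2. DMSO-dissolved compounds were serially diluted in growth medium, inoculated and held at 35 °C, with MIC read at 72 h. MIC80 is the first well showing about 80% growth reduction versus the drug-free well. Tests were done in triplicate and the mean reported.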

Aspergillus fumigatus = experiment: Antifungal activity against Aspergillus fumigatus clinical isolate by micro-broth dilution method
Summary of the method: (§1)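 Clinical isolate. MIC by broth microdilution following the NCCLS M27-A2 reference method for yeasts. Compounds were dissolved in DMSO, serially diluted in growth medium, inoculated and incubated at 35 °C. MIC80 is the first well with about 80% less growth than the drug-free well. Each test was run three times and the mean of replicates reported.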

Candida parapsilosis = experiment: Antifungal activity against Candida parapsilosis clinical isolate by micro-broth dilution method; details: Lodderomyces parapsilosis; summary of the method: as §1
Candida tropicalis = experiment: Antifungal activity against Candida tropicalis clinical isolate by micro-broth dilution method; summary of the method: as §1
Trichophyton rubrum = experiment: Antifungal activity against Trichophyton rubrum clinical isolate by micro-broth dilution method; summary of the method: as §1
[1] = Antifungal activity against Fonsecaea compacta clinical isolate by micro-broth dilution method; summary of the method: as §1
Nannizzia gypsea = experiment: Antifungal activity against Microsporum gypseum clinical isolate by micro-broth dilution method; summary of the method: as §1

SMILES | MIC80 (Candida albicans) [µg/mL] | MIC80 (Cryptococcus neoformans) [µg/mL] | MIC80 (Aspergillus fumigatus) [µg/mL] | MIC80 (Candida parapsilosis) [µg/mL] | MIC80 (Candida tropicalis) [µg/mL] | MIC80 (Trichophyton rubrum) [µg/mL] | MIC80 [1] [µg/mL] | MIC80 (Nannizzia gypsea) [µg/mL]
O=C(/C=C/c1ccc(Cl)cc1)Nc1ccc(N2CCN(CC(O)(Cn3cncn3)c3ccc(F)cc3F)CC2)c(C(F)(F)F)c1 (stereo unspecified) | 1 (≈ 1.55 µM) | 0.25 (≈ 0.386 µM) | 1 (≈ 1.55 µM) | – | – | – | – | –
CC(C)C(=O)Nc1ccc(N2CCN(CC(O)(Cn3cncn3)c3ccc(F)cc3F)CC2)c(C(F)(F)F)c1 (stereo unspecified) | 0.25 (≈ 0.452 µM) | 1 (≈ 1.81 µM) | 64 (≈ 116 µM) | 0.25 (≈ 0.452 µM) | 1 (≈ 1.81 µM) | 1 (≈ 1.81 µM) | 4 (≈ 7.24 µM) | 1 (≈ 1.81 µM)
O=C(Nc1ccc(N2CCN(CC(O)(Cn3cncn3)c3ccc(F)cc3F)CC2)c(C(F)(F)F)c1)c1ccco1 (stereo unspecified) | 0.0625 (≈ 0.108 µM) | 0.25 (≈ 0.434 µM) | 1 (≈ 1.73 µM) | – | – | – | – | –
O=C(/C=C/c1cccc(Br)c1)Nc1ccc(N2CCN(CC(O)(Cn3cncn3)c3ccc(F)cc3F)CC2)c(C(F)(F)F)c1 (stereo unspecified) | 0.25 (≈ 0.362 µM) | 0.25 (≈ 0.362 µM) | 1 (≈ 1.45 µM) | – | – | – | – | –
C[C@@H](c1ncncc1F)[C@](O)(Cn1cncn1)c1ccc(F)cc1F [VORICONAZOLE] | 0.0156 (≈ 0.0447 µM) | 0.0156 (≈ 0.0447 µM) | 1 (≈ 2.86 µM) | 1 (≈ 2.86 µM) | 0.25 (≈ 0.716 µM) | 0.0039 (≈ 0.0112 µM) | 0.0156 (≈ 0.0447 µM) | 0.0039 (≈ 0.0112 µM)
CC(C)(C)C(=O)Nc1ccc(N2CCN(CC(O)(Cn3cncn3)c3ccc(F)cc3F)CC2)c(C(F)(F)F)c1 (stereo unspecified) | 0.25 (≈ 0.441 µM) | 1 (≈ 1.76 µM) | > 64 | 1 (≈ 1.76 µM) | 1 (≈ 1.76 µM) | 4 (≈ 7.06 µM) | 4 (≈ 7.06 µM) | 0.25 (≈ 0.441 µM)
O=C(/C=C/c1ccco1)Nc1ccc(N2CCN(CC(O)(Cn3cncn3)c3ccc(F)cc3F)CC2)c(C(F)(F)F)c1 (stereo unspecified) | 0.25 (≈ 0.415 µM) | 0.25 (≈ 0.415 µM) | 4 (≈ 6.64 µM) | – | – | – | – | –
CCCC(=O)Nc1ccc(N2CCN(CC(O)(Cn3cncn3)c3ccc(F)cc3F)CC2)c(C(F)(F)F)c1 (stereo unspecified) | 1 (≈ 1.81 µM) | 1 (≈ 1.81 µM) | > 64 | 0.25 (≈ 0.452 µM) | 1 (≈ 1.81 µM) | 4 (≈ 7.24 µM) | 4 (≈ 7.24 µM) | 1 (≈ 1.81 µM)
Cc1ccc(/C=C/C(=O)Nc2ccc(N3CCN(CC(O)(Cn4cncn4)c4ccc(F)cc4F)CC3)c(C(F)(F)F)c2)cc1 (stereo unspecified) | 0.25 (≈ 0.399 µM) | 1 (≈ 1.6 µM) | 4 (≈ 6.38 µM) | – | – | – | – | –
CCCCCC(=O)Nc1ccc(N2CCN(CC(O)(Cn3cncn3)c3ccc(F)cc3F)CC2)c(C(F)(F)F)c1 (stereo unspecified) | 1 (≈ 1.72 µM) | 1 (≈ 1.72 µM) | 64 (≈ 110 µM) | 1 (≈ 1.72 µM) | 4 (≈ 6.89 µM) | 4 (≈ 6.89 µM) | 16 (≈ 27.6 µM) | 4 (≈ 6.89 µM)
O=C(Nc1ccc(N2CCN(CC(O)(Cn3cncn3)c3ccc(F)cc3F)CC2)c(C(F)(F)F)c1)c1cccc(C(F)(F)F)c1 (stereo unspecified) | 0.0625 (≈ 0.0955 µM) | 0.0625 (≈ 0.0955 µM) | 16 (≈ 24.4 µM) | – | – | – | – | –
CC(C)(C)c1ccc(C(=O)Nc2ccc(N3CCN(CC(O)(Cn4cncn4)c4ccc(F)cc4F)CC3)c(C(F)(F)F)c2)cc1 (stereo unspecified) | 4 (≈ 6.22 µM) | 0.25 (≈ 0.389 µM) | > 64 | 0.25 (≈ 0.389 µM) | 1 (≈ 1.56 µM) | 4 (≈ 6.22 µM) | 4 (≈ 6.22 µM) | 4 (≈ 6.22 µM)
COc1cccc(OC)c1/C=C/C(=O)Nc1ccc(N2CCN(CC(O)(Cn3cncn3)c3ccc(F)cc3F)CC2)c(C(F)(F)F)c1 (stereo unspecified) | 0.25 (≈ 0.372 µM) | 1 (≈ 1.49 µM) | > 64 | – | – | – | – | –
CCCCC(=O)Nc1ccc(N2CCN(CC(O)(Cn3cncn3)c3ccc(F)cc3F)CC2)c(C(F)(F)F)c1 (stereo unspecified) | 1 (≈ 1.76 µM) | 4 (≈ 7.06 µM) | > 64 | 0.25 (≈ 0.441 µM) | 1 (≈ 1.76 µM) | 4 (≈ 7.06 µM) | 4 (≈ 7.06 µM) | 4 (≈ 7.06 µM)
CCCCCCC(=O)Nc1ccc(N2CCN(CC(O)(Cn3cncn3)c3ccc(F)cc3F)CC2)c(C(F)(F)F)c1 (stereo unspecified) | 1 (≈ 1.68 µM) | 1 (≈ 1.68 µM) | > 64 | 4 (≈ 6.73 µM) | 4 (≈ 6.73 µM) | 4 (≈ 6.73 µM) | 16 (≈ 26.9 µM) | 4 (≈ 6.73 µM)
OC(Cn1cncn1)(Cn1cncn1)c1ccc(F)cc1F [FLUCONAZOLE] | 4 (≈ 13.1 µM) | 1 (≈ 3.27 µM) | 64 (≈ 209 µM) | 1 (≈ 3.27 µM) | 1 (≈ 3.27 µM) | 0.25 (≈ 0.816 µM) | 16 (≈ 52.2 µM) | 0.25 (≈ 0.816 µM)

SMILES | MIC80 (Candida albicans) [µg/mL] | MIC80 (Cryptococcus neoformans) [µg/mL] | MIC80 (Aspergillus fumigatus) [µg/mL] | MIC80 (Candida parapsilosis) [µg/mL] | MIC80 (Candida tropicalis) [µg/mL] | MIC80 (Trichophyton rubrum) [µg/mL] | MIC80 [1] [µg/mL] | MIC80 (Nannizzia gypsea) [µg/mL]
O=C(Nc1ccc(N2CCN(CC(O)(Cn3cncn3)c3ccc(F)cc3F)CC2)c(C(F)(F)F)c1)c1ccncc1 (stereo unspecified) | 0.0625 (≈ 0.106 µM) | 0.25 (≈ 0.425 µM) | 1 (≈ 1.7 µM) | – | – | – | – | –
O=C(Nc1ccc(N2CCN(CC(O)(Cn3cncn3)c3ccc(F)cc3F)CC2)c(C(F)(F)F)c1)c1cccnc1 (stereo unspecified) | 0.0625 (≈ 0.106 µM) | 0.25 (≈ 0.425 µM) | 4 (≈ 6.81 µM) | – | – | – | – | –
O=C(/C=C/c1ccc(F)cc1)Nc1ccc(N2CCN(CC(O)(Cn3cncn3)c3ccc(F)cc3F)CC2)c(C(F)(F)F)c1 (stereo unspecified) | 0.0156 (≈ 0.0247 µM) | 0.25 (≈ 0.396 µM) | 4 (≈ 6.34 µM) | – | – | – | – | –
CCc1ccc(C(=O)Nc2ccc(N3CCN(CC(O)(Cn4cncn4)c4ccc(F)cc4F)CC3)c(C(F)(F)F)c2)cc1 (stereo unspecified) | 0.25 (≈ 0.407 µM) | 0.0625 (≈ 0.102 µM) | 4 (≈ 6.51 µM) | – | – | – | – | –
O=C(/C=C/c1cccc(F)c1)Nc1ccc(N2CCN(CC(O)(Cn3cncn3)c3ccc(F)cc3F)CC2)c(C(F)(F)F)c1 (stereo unspecified) | 0.25 (≈ 0.396 µM) | 0.25 (≈ 0.396 µM) | 16 (≈ 25.4 µM) | – | – | – | – | –
O=C(Nc1ccc(N2CCN(CC(O)(Cn3cncn3)c3ccc(F)cc3F)CC2)c(C(F)(F)F)c1)c1ccc(Cl)cc1Cl (stereo unspecified) | 0.25 (≈ 0.381 µM) | 0.25 (≈ 0.381 µM) | 0.25 (≈ 0.381 µM) | – | – | – | – | –
O=C(/C=C/c1ccccc1[N+](=O)[O-])Nc1ccc(N2CCN(CC(O)(Cn3cncn3)c3ccc(F)cc3F)CC2)c(C(F)(F)F)c1 (stereo unspecified) | 0.25 (≈ 0.38 µM) | 0.25 (≈ 0.38 µM) | > 64 | – | – | – | – | –
N#Cc1cccc(/C=C/C(=O)Nc2ccc(N3CCN(CC(O)(Cn4cncn4)c4ccc(F)cc4F)CC3)c(C(F)(F)F)c2)c1 (stereo unspecified) | 0.25 (≈ 0.392 µM) | 0.25 (≈ 0.392 µM) | 4 (≈ 6.27 µM) | – | – | – | – | –
O=C(/C=C/c1ccccc1F)Nc1ccc(N2CCN(CC(O)(Cn3cncn3)c3ccc(F)cc3F)CC2)c(C(F)(F)F)c1 (stereo unspecified) | 0.0625 (≈ 0.0991 µM) | 0.25 (≈ 0.396 µM) | 4 (≈ 6.34 µM) | – | – | – | – | –
O=C(/C=C/c1ccccc1Cl)Nc1ccc(N2CCN(CC(O)(Cn3cncn3)c3ccc(F)cc3F)CC2)c(C(F)(F)F)c1 (stereo unspecified) | 0.0625 (≈ 0.0966 µM) | 0.25 (≈ 0.386 µM) | 4 (≈ 6.18 µM) | – | – | – | – | –
O=C(/C=C/c1ccc(Br)cc1)Nc1ccc(N2CCN(CC(O)(Cn3cncn3)c3ccc(F)cc3F)CC2)c(C(F)(F)F)c1 (stereo unspecified) | 1 (≈ 1.45 µM) | 0.25 (≈ 0.362 µM) | 1 (≈ 1.45 µM) | – | – | – | – | –
COc1ccc(/C=C/C(=O)Nc2ccc(N3CCN(CC(O)(Cn4cncn4)c4ccc(F)cc4F)CC3)c(C(F)(F)F)c2)cc1OC (stereo unspecified) | 1 (≈ 1.49 µM) | 1 (≈ 1.49 µM) | 4 (≈ 5.95 µM) | – | – | – | – | –
O=C(/C=C/c1cccc([N+](=O)[O-])c1)Nc1ccc(N2CCN(CC(O)(Cn3cncn3)c3ccc(F)cc3F)CC2)c(C(F)(F)F)c1 (stereo unspecified) | 0.25 (≈ 0.38 µM) | 0.0625 (≈ 0.095 µM) | 4 (≈ 6.08 µM) | – | – | – | – | –
O=C(/C=C/c1ccc(Cl)c(Cl)c1)Nc1ccc(N2CCN(CC(O)(Cn3cncn3)c3ccc(F)cc3F)CC2)c(C(F)(F)F)c1 (stereo unspecified) | 0.25 (≈ 0.367 µM) | 0.25 (≈ 0.367 µM) | 4 (≈ 5.87 µM) | – | – | – | – | –
O=C(/C=C/c1ccc([N+](=O)[O-])cc1)Nc1ccc(N2CCN(CC(O)(Cn3cncn3)c3ccc(F)cc3F)CC2)c(C(F)(F)F)c1 (stereo unspecified) | 0.0156 (≈ 0.0237 µM) | 0.25 (≈ 0.38 µM) | 4 (≈ 6.08 µM) | – | – | – | – | –
O=C(/C=C/c1cccc(Cl)c1)Nc1ccc(N2CCN(CC(O)(Cn3cncn3)c3ccc(F)cc3F)CC2)c(C(F)(F)F)c1 (stereo unspecified) | 0.25 (≈ 0.386 µM) | 0.25 (≈ 0.386 µM) | 4 (≈ 6.18 µM) | – | – | – | – | –
